Laboratory results as given in ChEMBL document CHEMBL1145962, “Structure-based de novo design, synthesis, and biological evaluation of non-azole inhibitors specific for lanosterol 14alpha-demethylase of fungi” (2003).
Converted amounts (≈) assume the structure as drawn.

Experiments:
Type in all cases: functional
Microsporum canis = assay: In vitro antifungal activity against Microsporum canis
Outline: (§1)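 Dermatophytes tested by NCCLS serial dilution in 96-well plates, in RPMI 1640 with 0.165 M MOPS. Compounds were prepared in DMSO and diluted in medium. Incubation was at 28 °C with reading at 7 days. MIC is the lowest concentration giving turbidity at ≤80% inhibition of control growth.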

Aspergillus fumigatus = assay: In vitro antifungal activity against Aspergillus fumigatus
Outline: (§2)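 Filamentous fungi were tested by NCCLS microdilution in RPMI 1640 buffered with 0.165 M MOPS. DMSO-dissolved compounds were serially diluted in medium. MIC was read at 7 days as the lowest concentration with turbidity at ≤80% inhibition versus the drug-free control.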

Fonsecaea pedrosoi = assay: In vitro antifungal activity against Fonsecaea pedrosoi; outline: as §2
Cryptococcus neoformans = assay: In vitro antifungal activity against Cryptococcus neoformans
Outline: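 Microdilution MIC per NCCLS in MOPS (0.165 M)-buffered RPMI 1640. DMSO solutions were serially diluted in growth medium. Incubated at 35 °C as a yeast, with growth read at 72 h.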

Candida parapsilosis = assay: In vitro antifungal activity against Candida parapsilosis; settings: Lodderomyces parapsilosis
Outline: (§3)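 NCCLS broth serial dilution in 96-well plates with RPMI 1640 buffered with 0.165 M MOPS. Compounds were dissolved in DMSO and diluted in medium. Yeasts were incubated at 35 °C and read at 24 h. MIC is the lowest concentration giving turbidity at ≤80% inhibition versus the growth control.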

Trichophyton rubrum = assay: In vitro antifungal activity against Trichophyton rubrum; outline: as §1
Candida albicans = assay: In vitro antifungal activity against Candida albicans; outline: as §3
Sporothrix schenckii = assay: In vitro antifungal activity against Sporothrix schenck ii; outline: as §2

SMILES | MIC (Microsporum canis) [µg/mL] | MIC (Aspergillus fumigatus) [µg/mL] | MIC (Fonsecaea pedrosoi) [µg/mL] | MIC (Cryptococcus neoformans) [µg/mL] | MIC (Candida parapsilosis) [µg/mL] | MIC (Trichophyton rubrum) [µg/mL] | MIC (Candida albicans) [µg/mL] | MIC (Sporothrix schenckii) [µg/mL]
CCCCCC1(C)CC(=O)c2ccc(O)cc2O1 (stereo not drawn) | 40 (≈ 161 µM) | 160 (≈ 644 µM) | 80 (≈ 322 µM) | 160 (≈ 644 µM) | 160 (≈ 644 µM) | 20 (≈ 80.5 µM) | 320 (≈ 1290 µM) | 80 (≈ 322 µM)
CCCCCCCC1(C)CC(O)c2ccc(O)cc2O1 (stereo not drawn) | 2.5 (≈ 8.98 µM) | 80 (≈ 287 µM) | 80 (≈ 287 µM) | 40 (≈ 144 µM) | 20 (≈ 71.8 µM) | 20 (≈ 71.8 µM) | 40 (≈ 144 µM) | 40 (≈ 144 µM)
CC(C)=CCCC1(C)CC(=O)c2ccc(O)cc2O1 (stereo not drawn) | 40 (≈ 154 µM) | 80 (≈ 307 µM) | 160 (≈ 615 µM) | 160 (≈ 615 µM) | 80 (≈ 307 µM) | 80 (≈ 307 µM) | 160 (≈ 615 µM) | 160 (≈ 615 µM)
CC(C)=CCCC1(C)CC(O)c2ccc(O)cc2O1 (stereo not drawn) | 10 (≈ 38.1 µM) | 160 (≈ 610 µM) | 160 (≈ 610 µM) | 160 (≈ 610 µM) | 80 (≈ 305 µM) | 80 (≈ 305 µM) | 80 (≈ 305 µM) | 80 (≈ 305 µM)
CC(C)CC1(C)CC(=O)c2ccc(O)cc2O1 (stereo not drawn) | 40 (≈ 171 µM) | 160 (≈ 683 µM) | 160 (≈ 683 µM) | 320 (≈ 1370 µM) | 320 (≈ 1370 µM) | 160 (≈ 683 µM) | > 320 | 320 (≈ 1370 µM)
CCCCCC1(C)CC(O)c2ccc(OC)cc2O1 (stereo not drawn) | 20 (≈ 75.7 µM) | 80 (≈ 303 µM) | > 320 | 160 (≈ 605 µM) | 160 (≈ 605 µM) | 20 (≈ 75.7 µM) | 320 (≈ 1210 µM) | > 320
COc1ccc2c(c1)OC(C)(CCC=C(C)C)CC2=O (stereo not drawn) | 80 (≈ 292 µM) | 160 (≈ 583 µM) | > 320 | > 320 | > 320 | > 320 | > 320 | 320 (≈ 1170 µM)
CCCCCC1(C)CC(=O)c2ccc(OC)cc2O1 (stereo not drawn) | 80 (≈ 305 µM) | 160 (≈ 610 µM) | > 320 | > 320 | > 320 | > 320 | > 320 | > 320
CCCCCCCC1(C)CC(=O)c2ccc(O)cc2O1 (stereo not drawn) | 80 (≈ 289 µM) | 160 (≈ 579 µM) | 80 (≈ 289 µM) | 80 (≈ 289 µM) | 160 (≈ 579 µM) | 40 (≈ 145 µM) | 160 (≈ 579 µM) | 40 (≈ 145 µM)
CCCCCCCC1(C)CC(=O)c2ccc(OC)cc2O1 (stereo not drawn) | 40 (≈ 138 µM) | > 320 | > 320 | > 320 | 320 (≈ 1100 µM) | 320 (≈ 1100 µM) | > 320 | 40 (≈ 138 µM)
CCCCCCCC1(C)C=Cc2ccc(OC)cc2O1 (stereo not drawn) | 320 (≈ 1170 µM) | > 320 | > 320 | > 320 | > 320 | > 320 | > 320 | > 320
CCCCCC1(C)C=Cc2ccc(OC)cc2O1 (stereo not drawn) | 320 (≈ 1300 µM) | > 320 | > 320 | 320 (≈ 1300 µM) | > 320 | > 320 | > 320 | > 320
COc1ccc2c(c1)OC(C)(CCC=C(C)C)C=C2 (stereo not drawn) | 80 (≈ 310 µM) | > 320 | > 320 | > 320 | > 320 | 40 (≈ 155 µM) | > 320 | 320 (≈ 1240 µM)
CCCCCC1(C)CC(O)c2ccc(O)cc2O1 (stereo not drawn) | 10 (≈ 39.9 µM) | 80 (≈ 320 µM) | 40 (≈ 160 µM) | 80 (≈ 320 µM) | 40 (≈ 160 µM) | 20 (≈ 79.9 µM) | 160 (≈ 639 µM) | 20 (≈ 79.9 µM)
COc1ccc2c(c1)OC(C)(CCC=C(C)C)CC2O (stereo not drawn) | 160 (≈ 579 µM) | 160 (≈ 579 µM) | 320 (≈ 1160 µM) | 160 (≈ 579 µM) | 160 (≈ 579 µM) | 160 (≈ 579 µM) | > 320 | 320 (≈ 1160 µM)
CCCCCCCCCC1(C)CC(=O)c2ccc(O)cc2O1 (stereo not drawn) | 80 (≈ 263 µM) | 80 (≈ 263 µM) | > 320 | > 320 | > 320 | > 320 | > 320 | > 320
CCCCCCCC1(C)CC(O)c2ccc(OC)cc2O1 (stereo not drawn) | 80 (≈ 274 µM) | 80 (≈ 274 µM) | 160 (≈ 547 µM) | 80 (≈ 274 µM) | 160 (≈ 547 µM) | 80 (≈ 274 µM) | 320 (≈ 1090 µM) | 40 (≈ 137 µM)
CCCCCC1(C)C/C(=N/O)c2ccc(O)cc2O1 (stereo not drawn) | 5 (≈ 19 µM) | 80 (≈ 304 µM) | 40 (≈ 152 µM) | 40 (≈ 152 µM) | 40 (≈ 152 µM) | 5 (≈ 19 µM) | 160 (≈ 608 µM) | 40 (≈ 152 µM)
CC(C)=CCCC1(C)C/C(=N/O)c2ccc(O)cc2O1 (stereo not drawn) | 2.5 (≈ 9.08 µM) | 40 (≈ 145 µM) | 20 (≈ 72.6 µM) | 40 (≈ 145 µM) | 40 (≈ 145 µM) | 5 (≈ 18.2 µM) | 80 (≈ 291 µM) | 40 (≈ 145 µM)
CCCCCCCC1(C)C/C(=N/O)c2ccc(O)cc2O1 (stereo not drawn) | 0.625 (≈ 2.14 µM) | 10 (≈ 34.3 µM) | 40 (≈ 137 µM) | 20 (≈ 68.6 µM) | 20 (≈ 68.6 µM) | 2.5 (≈ 8.58 µM) | 40 (≈ 137 µM) | 10 (≈ 34.3 µM)
OC(Cn1cncn1)(Cn1cncn1)c1ccc(F)cc1F [FLUCONAZOLE] | 0.5 (≈ 1.63 µM) | 16 (≈ 52.2 µM) | 64 (≈ 209 µM) | 32 (≈ 104 µM) | 8 (≈ 26.1 µM) | 0.5 (≈ 1.63 µM) | 4 (≈ 13.1 µM) | 0.25 (≈ 0.816 µM)
